The values below come from PubChem BioAssay.

Assay [1] is described as follows: SK-BR-3 cell growth inhibitors, pilot screen, 24 h, human (AID 572).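 Note: compound exposure lasted between 18 and 24 h rather than exactly 24 h; 100% = carrier-treated control wells.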 To be noted: SK-BR-3 viability, CellTiter-Glo luminescence, at 10 µM, stronger effect = lower value.
Assay [2] can be described thus: HUVEC growth inhibition – cell-based, human, primary screen (AID 575;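 active = viability at or below 30% in both replicate assays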;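 note: 100% = median of untreated cell wells with 0.1% DMSO on each plate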). Particulars: HUVEC proliferation, CellTiter-Glo luminescence, 72 h; at 10 µM; stronger effect = lower value. The gist of the method: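 Test system: primary human umbilical vein endothelial cells; medium: endothelial basal medium with 2% FBS plus growth supplements; dosing: 10 µM compound only; times: 72 h treatment at 37 °C; signal: CTG luminescence; read-out: % viability relative to median vehicle-well signal on each plate; control set: vehicle and MePR control wells; plate: 384-well, collagen-coated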
A general note: Cellular ATP, detected with luciferase, serves as a proxy for viable cell number.

Assay [3] in a line: growth inhibitors of H69AR lung tumor, primary screen, human, duplicate replicates (AID 580;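 active = viability at or under a set limit in both replicates, limit being median viability minus 3 SD, cut at about 48% in these data, passing the limit was not always enough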;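 note: 100% = mean luminescence of untreated wells and 0% = no signal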). Particulars: H69AR lung tumor cells viability, ATP luminescence, 72 h; at 10 µM; stronger effect = lower value.
Assay [4] in a line: reversal of MRP1-mediated doxorubicin resistance, pilot screen, H69AR cells, doxorubicin co-treatment (AID 601;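 active = viability loss from added drug above about 55%, and viability with drug at most 40%, in both replicates, limit read from the data, passing the limit was not always enough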). To be noted: CellTiter-Glo, 72 h, at 10 µM; for differential viability (reversal): stronger effect = higher value.
Assay [5] in a line: 384-well plate pilot, post-Golgi transport modulator project, inhibition of yeast transport mutant growth (AID 636; in the data active = inhibition above about 31%). To be noted: absorbance 615 nm, about 18 h, stronger effect = higher value.
Assay [6] can be described thus: growth suppression of yeast trafficking mutant, preliminary HTS, modulators of trafficking downstream of Golgi apparatus project, 1536-format plate, OD 615 nm (AID 637; in the data active = inhibition above about 30%). To be noted: yeast transport mutant growth, absorbance 615 nm, 18 h; stronger effect = higher value.
[7] abbreviates: H69AR cells + 2 uM doxorubicin, measured here: viability with 2 uM doxorubicin, stronger effect = lower value.
Setting [8] is: H69AR cells, compound alone cytotoxicity.

The source made the active and inactive calls.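 Rule for the calls, unless noted: active = viability at or below 10% of carrier control in both of two separate runs; inconclusive = viability at or below 10% in only one of the two runs; inactive = the rest.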

What is called viability is a read-out of living cells in per cent, often relative to untreated cells. As a reminder, the inhibition is the change of the read-out against control, counted positive when it falls. Turning to `CN1CCc2c(sc3c2c(=O)n(-c2ccccc2)c2nnc(SCc4ccccc4)n32)C1`, the viability in assay [1] was 77% (inactive); in assay [2] it was 108% (inactive); in assay [3], 95.8% (inactive); in assay [4] (setting [7]), 86%; in assay [4] (setting [8]), 95.8%. Besides, in assay [4] (H69AR cells + 2 uM doxorubicin), the differential viability (reversal) was 9.76% (inactive). Also, the inhibition in assay [5] is -2.33% (inactive); in assay [6] it was 1.82% (inactive).
For `Cc1cccc(-n2c(SCc3cc(=O)n4ccsc4n3)nc3ccccc32)c1`, the viability in assay [1] was 93% (inactive); in assay [2], 66.1% (inactive); in assay [3], 78.5% (inactive); in assay [4] (setting [7]), 88.1%; in assay [4] (setting [8]) it was 78.5%. The differential viability (reversal) in assay [4] (H69AR cells + 2 uM doxorubicin) is -9.64% (inactive). The inhibition in assay [5] was 3.01% (inactive); in assay [6], 40% (active).
Take `Cc1cc(Nc2ccccc2)n(-c2ccccc2)n1`: the viability in assay [1] is 123% (inactive); in assay [2] it was 94.3% (inactive); in assay [3], 101% (inactive); in assay [4] (setting [7]), 95.6%; in assay [4] (setting [8]), 101%. The differential viability (reversal) in assay [4] (H69AR cells + 2 uM doxorubicin) was 5.72% (inactive). The figures for the inhibition in assay [5] and in assay [6] were -1.1% (inactive) and -6.61% (inactive), respectively.
As for `O=C(CNCC1CCCO1)Nc1ccccc1-n1cccc1` (stereo unspecified), the viability was 80% (inactive) in assay [1]; 106% (inactive) in assay [2]; 95.7% (inactive) in assay [3]; 90.6% in assay [4] (setting [7]); 95.7% in assay [4] (setting [8]). For the same molecule, in assay [4] (H69AR cells + 2 uM doxorubicin), the differential viability (reversal) is 5.03% (inactive). For the same molecule, the inhibition in assay [5] was -8.38% (inactive); in assay [6], -2.36% (inactive).
Consider `Cc1occc1-c1nnc(SCC(=O)N2CCOCC2)n1Cc1ccco1`, for which the viability was 106% (inactive) in assay [1]; 114% (inactive) in assay [2]; 101% (inactive) in assay [3]; 103% in assay [4] (setting [7]); 101% in assay [4] (setting [8]). Moreover, the differential viability (reversal) in assay [4] (H69AR cells + 2 uM doxorubicin) was -2.24% (inactive). Further, the inhibition in assay [5] was -2.93% (inactive); in assay [6], 5.09% (inactive).
As for `CCCCc1ccc(NC(=O)N[C@H](C(=O)O)C(C)C)cc1`, the viability in assay [1] was 119% (inactive); in assay [2], 82.6% (inactive); in assay [3] it was 95% (inactive); in assay [4] (setting [7]), 95.2%; in assay [4] (setting [8]), 95%. The differential viability (reversal) in assay [4] (H69AR cells + 2 uM doxorubicin) was -0.205% (inactive). The results for the inhibition in assay [5] and in assay [6] were -2.05% (inactive) and -5.32% (inactive), respectively.
On to `CCCCOc1ccc(S(=O)(=O)n2c(C)nc3ccccc32)cc1`, for which the viability in assay [1] was 138% (inactive); in assay [2] it was 53.2% (inactive); in assay [3], 87.1% (inactive); in assay [4] (setting [7]), 94.8%; in assay [4] (setting [8]), 87.1%. In assay [4] (H69AR cells + 2 uM doxorubicin), the differential viability (reversal) is -7.77% (inactive). For the same molecule, the inhibition in assay [5] was -3.38% (inactive); in assay [6] it was 1.33% (inactive).
Regarding `c1ccc(-c2cc(-c3nc(-c4ccccn4)no3)c3ccccc3n2)cc1`, the viability was 139% (inactive) in assay [1]; 63.9% (inactive) in assay [2]; 59% (inactive) in assay [3]; 56.3% in assay [4] (setting [7]); 59% in assay [4] (setting [8]). The differential viability (reversal) in assay [4] (H69AR cells + 2 uM doxorubicin) was 2.75% (inactive). Further, the inhibition in assay [5] was -2.7% (inactive); in assay [6], 8% (inactive).
Regarding `CCOC(=O)N1CCC(NC(=O)Cn2cc3c(n2)CCC(C)C3)CC1` (stereo unspecified), the viability in assay [1] is 128% (inactive); in assay [2], 93% (inactive); in assay [3], 98.7% (inactive); in assay [4] (setting [7]) it was 95.7%; in assay [4] (setting [8]) it was 98.7%. Also, the differential viability (reversal) in assay [4] (H69AR cells + 2 uM doxorubicin) was 3% (inactive). Also, the figures for the inhibition in assay [5] and in assay [6] were -1.64% (inactive) and 18.7% (inactive), respectively.
For the molecule `Cc1ccc(S(=O)(=O)NC(C)C(=O)Nc2ccc(C(N)=O)cc2)cc1` (stereo unspecified), the viability in assay [1] was 81% (inactive); in assay [2] it was 88.4% (inactive); in assay [3], 100% (inactive); in assay [4] (setting [7]) it was 96%; in assay [4] (setting [8]), 100%. Moreover, the differential viability (reversal) in assay [4] (H69AR cells + 2 uM doxorubicin) is 4.08% (inactive). The inhibition in assay [5] is -0.27% (inactive); in assay [6], -5.81% (inactive).
`CCOC(=O)C1CCN(CC(=O)c2c(C)[nH]c3ccccc23)CC1`: the viability was 100% (inactive) in assay [1]; 112% (inactive) in assay [2]; 92.6% (inactive) in assay [3]; 91.9% in assay [4] (setting [7]); 92.6% in assay [4] (setting [8]). Moreover, in assay [4] (H69AR cells + 2 uM doxorubicin), the differential viability (reversal) was 0.74% (inactive). Also, the inhibition is -0.67% (inactive) in assay [5] and -2.73% (inactive) in assay [6].
For the molecule `CCC[C@@H]1C[C@@H](C(=O)N[C@H]([C@@H](C)O)[C@H]2O[C@H](SC)[C@H](O)[C@@H](O)C2O)N(C)C1` (stereo partly specified), the viability is 128% (inactive) in assay [1]; 94.7% (inactive) in assay [2]; 89.7% (inactive) in assay [3]; 80% in assay [4] (setting [7]); 89.7% in assay [4] (setting [8]). Moreover, the differential viability (reversal) in assay [4] (H69AR cells + 2 uM doxorubicin) was 9.67% (inactive). Further, the inhibition is 0.52% (inactive) in assay [5] and 15.7% (inactive) in assay [6].
